Measured values taken from ChEMBL document CHEMBL1629614, “Inhibition of methionyl-tRNA synthetase by REP8839 and effects of resistance mutations on enzyme activity” (Antimicrob Agents Chemother, 2009).
Converted amounts (≈) assume the structure as drawn.

Key:
[1] = biological target: Methionine--tRNA ligase (Staphylococcus aureus subsp. aureus MW2, UniProt Q8NY00, A247E); experiment: Inhibition of Staphylococcus aureus MetRS A247E mutant
Summary of the method: (§1)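 Purified recombinant S. aureus MetRS (mutant, expressed in E. coli) was tested by ATP:PPi exchange with [32P]PPi, using 125 mM methionine and 100 μM ATP so that the IC50 sits above enzyme concentration. Inhibitor was in DMSO (8% final), over 1 μM to 0.05 nM. A sigmoidal fit gave the IC50, and Ki = IC50/[(1+[Met]/KmMet)(1+KmATP/[ATP])], with KmMet taken at that ATP level.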

[2] = Inhibition of Streptococcus pneumoniae MetRS2
Summary of the method: (§2)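 tRNA aminoacylation with scintillation proximity detection. Purified MetRS in 40 mM Tris-HCl pH 8.0, 10 mM Mg acetate, 2.5 mM ATP, 80 mM KCl, 2.5 mM DTT, BSA, [3H]methionine (7 μM Met), 1 μg/ml crude E. coli tRNA. Human enzymes had 0.2–0.6 mM spermine, and substrate, Mg and enzyme levels were optimized per ortholog. Inhibitor was a DMSO serial dilution, 1 μM to 0.05 nM (final), 8% DMSO final, 30 min at room temperature. Reactions were EDTA-stopped, and charged tRNA was captured on polylysine YSi beads at pH 2.0. IC50 came from a four-parameter logistic fit versus DMSO control.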

[3] = Cytotoxicity against rat H42E cells by MTT assay; type: cell-based
[4] = tested on: Staphylococcus aureus; experiment: Antimicrobial activity against Staphylococcus aureus expressing MetRS I57N I238F mutant; type: functional
[5] = biological target: Methionine--tRNA ligase (Staphylococcus aureus subsp. aureus MW2, UniProt Q8NY00, G54S/I57N); experiment: Inhibition of Staphylococcus aureus MetRS I57N G54S mutant
[6] = tested on: Staphylococcus aureus; experiment: Antimicrobial activity against Staphylococcus aureus expressing MetRS A247E mutant; type: functional
[7] = biological target: Methionine--tRNA ligase (Staphylococcus aureus subsp. aureus MW2, UniProt Q8NY00, G223C); experiment: Inhibition of Staphylococcus aureus MetRS G223C mutant; summary of the method: as §1
[8] = Inhibition of human mitochondrial MetRS; summary of the method: as §2
[9] = tested on: A549; experiment: Cytotoxicity against human A549 cells by MTT assay; type: cell-based
[10] = tested on: Haemophilus influenzae; experiment: Antimicrobial activity against Haemophilus influenzae expressing MetRS gene; type: functional
[11] = biological target: Methionine--tRNA ligase (Staphylococcus aureus subsp. aureus MW2, UniProt Q8NY00, A247E/I57N); experiment: Inhibition of Staphylococcus aureus MetRS I57N A247E mutant
[12] = tested on: Staphylococcus aureus; experiment: Antimicrobial activity against Staphylococcus aureus expressing MetRS gene; type: functional
[13] = tested on: Staphylococcus aureus; experiment: Antimicrobial activity against Staphylococcus aureus expressing MetRS I57N G54S mutant; type: functional
[14] = tested on: Streptococcus pneumoniae; experiment: Antimicrobial activity against Streptococcus pneumoniae expressing MetRS2 gene; type: functional
[15] = biological target: Methionine--tRNA ligase (Staphylococcus aureus subsp. aureus MW2, UniProt Q8NY00, V108M); experiment: Inhibition of Staphylococcus aureus MetRS V108M mutant; summary of the method: as §1
[16] = tested on: Staphylococcus aureus; experiment: Antimicrobial activity against Staphylococcus aureus expressing MetRS I57N A247E mutant; type: functional
[17] = tested on: Staphylococcus aureus; experiment: Antimicrobial activity against Staphylococcus aureus expressing MetRS G223C mutant; type: functional
[18] = tested on: Staphylococcus aureus; experiment: Antimicrobial activity against Staphylococcus aureus expressing MetRS L213W mutant; type: functional
[19] = tested on: Escherichia coli; experiment: Antimicrobial activity against Escherichia coli expressing MetRS gene; type: functional
[20] = tested on: Streptococcus pneumoniae; experiment: Antimicrobial activity against Streptococcus pneumoniae expressing MetRS1 gene; type: functional
[21] = Inhibition of human cytoplasmic MetRS; summary of the method: as §2
[22] = tested on: Staphylococcus aureus; experiment: Antimicrobial activity against Staphylococcus aureus expressing MetRS I57N V242F mutant; type: functional
[23] = tested on: Staphylococcus aureus; experiment: Antimicrobial activity against Staphylococcus aureus expressing MetRS G54S mutant; type: functional
[24] = tested on: Staphylococcus aureus; experiment: Antimicrobial activity against Staphylococcus aureus expressing MetRS G54A A64P mutant; type: functional
[25] = tested on: Staphylococcus aureus; experiment: Antimicrobial activity against Staphylococcus aureus expressing MetRS I57N mutant; type: functional
[26] = biological target: Methionine--tRNA ligase (Staphylococcus aureus subsp. aureus MW2, UniProt Q8NY00, L213W); experiment: Inhibition of Staphylococcus aureus MetRS L213W mutant; summary of the method: as §1
[27] = Inhibition of Staphylococcus aureus MetRS; summary of the method: as §2
[28] = biological target: Methionine--tRNA ligase (Staphylococcus aureus subsp. aureus MW2, UniProt Q8NY00, I57N/V242F); experiment: Inhibition of Staphylococcus aureus MetRS I57N V242F mutant
[29] = biological target: Methionine--tRNA ligase (Staphylococcus aureus subsp. aureus MW2, UniProt Q8NY00, G54S); experiment: Inhibition of Staphylococcus aureus MetRS G54S mutant
[30] = biological target: T1, Methionine--tRNA ligase (Haemophilus influenzae (strain ATCC 51907 / DSM 11121 / KW20 / Rd), UniProt P43828); experiment: Inhibition of Haemophilus influenzae MetRS; summary of the method: as §2
T1 sequence (P43828 whole entry): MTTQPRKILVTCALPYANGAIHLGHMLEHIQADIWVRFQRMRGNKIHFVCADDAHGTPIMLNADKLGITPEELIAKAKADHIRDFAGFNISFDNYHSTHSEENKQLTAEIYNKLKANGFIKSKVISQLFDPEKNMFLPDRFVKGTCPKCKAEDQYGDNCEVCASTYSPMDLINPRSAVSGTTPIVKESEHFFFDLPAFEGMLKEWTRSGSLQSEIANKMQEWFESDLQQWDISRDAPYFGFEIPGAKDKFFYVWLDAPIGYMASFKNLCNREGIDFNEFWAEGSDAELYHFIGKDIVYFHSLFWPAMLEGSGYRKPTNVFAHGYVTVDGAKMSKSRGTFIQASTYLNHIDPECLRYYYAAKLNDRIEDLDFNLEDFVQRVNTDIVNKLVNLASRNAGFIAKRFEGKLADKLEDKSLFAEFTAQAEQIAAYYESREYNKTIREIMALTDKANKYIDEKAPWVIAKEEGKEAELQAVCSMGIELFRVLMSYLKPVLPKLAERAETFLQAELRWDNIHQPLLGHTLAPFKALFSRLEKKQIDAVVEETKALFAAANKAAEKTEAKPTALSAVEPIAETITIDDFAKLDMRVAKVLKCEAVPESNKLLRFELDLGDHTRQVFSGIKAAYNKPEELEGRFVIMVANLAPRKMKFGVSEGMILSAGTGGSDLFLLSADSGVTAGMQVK

[31] = Inhibition of Escherichia coli MetRS; summary of the method: as §2
[32] = tested on: Staphylococcus aureus; experiment: Antimicrobial activity against Staphylococcus aureus expressing MetRS V108M mutant; type: functional
[33] = biological target: Methionine--tRNA ligase (Staphylococcus aureus subsp. aureus MW2, UniProt Q8NY00, I238F/I57N); experiment: Inhibition of Staphylococcus aureus MetRS I57N I238F mutant
[34] = Inhibition of Streptococcus pneumoniae MetRS1; summary of the method: as §2
[35] = biological target: Methionine--tRNA ligase (Staphylococcus aureus subsp. aureus MW2, UniProt Q8NY00, A64P/G54A); experiment: Inhibition of Staphylococcus aureus MetRS G54A A64P mutant
[36] = biological target: Methionine--tRNA ligase (Staphylococcus aureus subsp. aureus MW2, UniProt Q8NY00, I57N); experiment: Inhibition of Staphylococcus aureus MetRS I57N mutant; summary of the method: as §1

C=C(F)c1sc(CNCCCNc2cc(=O)c3ccccc3[nH]2)c(C)c1Br [BEDEROCIN]
Ki [1]: 0.06 nM | Ki [2]: > 5000 nM | IC50 [3]: > 20000 nM | MIC [4]: 32 µg/mL (≈ 71.1 µM) | Ki [5]: 900 nM | MIC [6]: 4 µg/mL (≈ 8.88 µM) | Ki [7]: 0.51 nM | Ki [8]: 23 nM | IC50 [9]: > 20000 nM | MIC [10]: > 64 µg/mL | Ki [11]: 60 nM | MIC [12]: 0.12 µg/mL (≈ 0.266 µM) | MIC [13]: 32 µg/mL (≈ 71.1 µM) | MIC [14]: 32 µg/mL (≈ 71.1 µM) | Ki [15]: 0.11 nM | MIC [16]: 32 µg/mL (≈ 71.1 µM) | MIC [17]: 8 µg/mL (≈ 17.8 µM) | MIC [18]: 2 µg/mL (≈ 4.44 µM) | MIC [19]: 16 µg/mL (≈ 35.5 µM) | MIC [20]: 0.12 µg/mL (≈ 0.266 µM) | Ki [21]: > 20000 nM | MIC [22]: 32 µg/mL (≈ 71.1 µM) | MIC [23]: 16 µg/mL (≈ 35.5 µM) | MIC [24]: 32 µg/mL (≈ 71.1 µM) | MIC [25]: 8 µg/mL (≈ 17.8 µM) | Ki [26]: 0.04 nM | Ki [27]: 0.01 nM | Ki [28]: 15 nM | Ki [29]: 85 nM | Ki [30]: 225 nM | Ki [31]: 10 nM | MIC [32]: 8 µg/mL (≈ 17.8 µM) | Ki [33]: 350 nM | Ki [34]: 0.055 nM | Ki [35]: 1900 nM | Ki [36]: 0.08 nM
